“And” between values parts separate entries of the source, which are not always exact repeats. Equal entries are not always repeated. Blank lines part the entries; values can stand above or below the compound they belong to.
Experiments:
Safety and tolerability = type: in vivo, human healthy volunteers
Outline: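 Healthy volunteers in a randomized crossover separated by a 14-day washout. Treatments were a single fasted oral 5-mg dose on day 1, or ketoconazole 400 mg/day on days 1–7 with the 5-mg dose on day 4. Safety was monitored through adverse events, vital signs, ECGs, laboratory tests and physical examinations. AEs were graded by NCI CTCAE v3.0. All subjects receiving at least one dose of any study medication were included.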

[1] = Blood pressure change from baseline in crossover study; type: in vivo, human healthy volunteers
Outline: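 Randomized two-way crossover in healthy volunteers with placebo on day –1 and a 14-day washout. In one arm, a single oral 5-mg dose was given on day 1 after an overnight fast of at least 8 h. In the other, oral ketoconazole 400 mg/day was given on days 1–7, with the 5-mg dose given alongside it on day 4. BP was measured before blood sampling at PK timepoints and at 10 h post-dose, expressed as time-matched change from baseline. Analysis required at least one baseline and one post-baseline reading.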

[2] = Intrinsic clearance converted from in vivo systemic clearance; parameters: species or system human healthy volunteers
[3] = type: in vivo, human healthy volunteers
[4] = ketoconazole 400 mg; based on IC50 in human liver microsomal preparations
[5] = concurrent administration of phenytoin, one patient; cited from earlier work
[6] = cited from earlier work
tumor growth = details: pre-clinical tumor growth inhibition studies; cited from earlier work
[7] = system: axitinib metabolism in human liver microsomes; type: in vitro ADME; details: probe axitinib
[8] = axitinib in combination with ketoconazole
[9] = in the presence of ketoconazole

clearance attributed to non-metabolic pathways, share ([2]; remaining clearance): 20% | contribution of CYP3A to total CLint ([2]; sensitivity analyses): 50% | contribution of glucuronidation to total CLint ([2]; sensitivity analyses): 30% | pre-dose axitinib plasma concentration ([3]; all pre-dose samples, below lower limit of quantification): < 0.100 ng/mL | half-life ([3]; human, plasma, oral, 5 mg): 9.44 h | fold increase in axitinib geometric mean AUC0–∞ observed clinically [3, 9]: 2.06 fold and ~ 2 fold | fold increase in axitinib geometric mean Cmax observed clinically [3, 9]: 1.50 fold and ~ 1.5 fold | predicted fold increase in axitinib geometric mean AUC0–∞ [4]: 1.8 fold | predicted fold increase in axitinib geometric mean Cmax [4]: 1.5 fold
Compound: CNC(=O)c1ccccc1Sc1ccc2c(/C=C/c3ccccn3)n[nH]c2c1 [Axitinib]
tolerability (Safety and tolerability; axitinib alone, single 5-mg dose): well tolerated | tolerability (Safety and tolerability; [8]): well tolerated | mean time-matched changes from baseline in BP [1, 8]: minimal | mean time-matched changes from baseline in BP ([1]; axitinib treatment alone): minimal | fold reduction of axitinib AUC0–24 [5]: approximately 10 fold | fold reduction of axitinib Cmax [5]: approximately 10 fold | average axitinib plasma concentration in clinical trials ([6]; after dosing 5 mg twice daily): 0.19 ± 0.12 nmol/L | effective plasma terminal half-life [6]: 2 to 5 h | oral absolute bioavailability [6]: approximately 58% | time of peak plasma concentrations after dosing ([6]; oral, fed state): 1 to 4 h | effective axitinib concentration (tumor growth): 0.28 to 0.85 nmol/L

IC50 [7]: 400 nM
Compound: CC(=O)N1CCN(c2ccc(OCC3COC(Cn4ccnc4)(c4ccc(Cl)cc4Cl)O3)cc2)CC1 (stereo not drawn) [Ketoconazole, ketoconazole]

From PMC3256319 (Investigational New Drugs, 2010)
